Test results published in ChEMBL document CHEMBL5303300, “EUbOPEN Chemogenomics Library - Multiplex” (2023).
Values joined by “and” are separate entries in the source; they are usually repeats but may differ in a detail not shown here. Identical values can stand only once.

Tested on: U2OS
Assay: Multiplex assay against U2OS
Type: toxicity, cell-based
Settings: human, number of replicates 2
Procedure, shortened: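 With compound added, live cells were imaged on a CQ1 microscope at 37°C and 5% CO2; staining with Hoechst33342, BioTracker Green Microtubule Cytoskeleton Dye, MitoTracker Red and Annexin V Alexa Fluor 680 had been done at seeding. The CellPathfinder machine-learning gating scheme split cells into Hoechst high-intensity objects or normal cells, normal cells into healthy, pyknosed or fragmented nuclei, and pyknosed cells into mitotic or apoptotic. The tubulin, mitochondrial-mass and membrane-permeability phenotypes are per cents of healthy-nucleus cells.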

[1] = 12 h, 1 µM, compound concentration 1 uM
[2] = 12 h, 10 µM, compound concentration 10 uM
[3] = 24 h, 1 µM, compound concentration 1 uM
[4] = 24 h, 10 µM, compound concentration 10 uM
[5] = 48 h, 1 µM, compound concentration 1 uM
[6] = 48 h, 10 µM, compound concentration 10 uM

## Cn1cc(-n2cnc3c(NCc4nc5cc(Cl)c(Cl)cc5[nH]4)nc(N4CCOCC4)nc32)cn1
[1]
  Population Apoptotic (%): 41% and 88%
  Population Healthy Nuclei (%): 36% and 71%
  Population Hoechst High Intensity Objects (%): 0%
  Population Membrane Permeable-Phenotype (%): 5% and 7%
  Population Mitochondria Different-Phenotype (%): 0% and 8%
  Population Normal (%): 100%
  Population Pyknosed Nuclei (%): 36% and 24%
  Population Tubulin-Different-Phenotype (%): 58% and 50%
[2]
  Population Apoptotic (%): 62% and 75%
  Population Hoechst High Intensity Objects (%): 0%
  Population Membrane Permeable-Phenotype (%): 33% and 23%
  Population Mitochondria Different-Phenotype (%): 16% and 37%
  Population Mitotic Cells (%): 37% and 24%
  Population Normal (%): 100%
  Population Pyknosed Nuclei (%): 39% and 28%
  Population Tubulin-Different-Phenotype (%): 66% and 73%
[3]
  Population Apoptotic (%): 96% and 80%
  Population Fragmented Nuclei (%): 9% and 21%
  Population Healthy Nuclei (%): 11% and 13%
  Population Hoechst High Intensity Objects (%): 1% and 7%
  Population Membrane Permeable-Phenotype (%): 18% and 0%
  Population Normal (%): 98% and 92%
  Population Pyknosed Nuclei (%): 79% and 65%
  Population Tubulin-Different-Phenotype (%): 50% and 80%
[4]
  Population Apoptotic (%): 94% and 95%
  Population Hoechst High Intensity Objects (%): 1% and 0%
  Population Mitotic Cells (%): 5% and 4%
  Population Normal (%): 98% and 100%
  Population Pyknosed Nuclei (%): 64% and 61%
  Population Tubulin-Different-Phenotype (%): 89% and 33%
[5]
  Population Apoptotic (%): 100% and 86%
  Population Fragmented Nuclei (%): 10% and 16%
  Population Healthy Nuclei (%): 4% and 0%
  Population Hoechst High Intensity Objects (%): 2% and 7%
  Population Mitotic Cells (%): 0% and 13%
  Population Normal (%): 97% and 92%
  Population Pyknosed Nuclei (%): 85% and 83%
[6]
  Population Apoptotic (%): 94% and 92%
  Population Healthy Nuclei (%): 10% and 5%
  Population Hoechst High Intensity Objects (%): 0% and 1%
  Population Membrane Permeable-Phenotype (%): 100% and 57%
  Population Mitochondria Different-Phenotype (%): 100% and 57%
  Population Mitotic Cells (%): 5% and 7%
  Population Normal (%): 100% and 98%
  Population Pyknosed Nuclei (%): 44% and 85%
  Population Tubulin-Different-Phenotype (%): 100% and 85%

## Cc1cc(NC(=O)c2cccc(NC(=O)/C=C/CN(C)C)c2)ccc1Nc1nccc(-c2cccnc2)n1
[1]
  Population Apoptotic (%): 100% and 77%
  Population Healthy Nuclei (%): 55% and 82%
  Population Hoechst High Intensity Objects (%): 0%
  Population Membrane Permeable-Phenotype (%): 0%
  Population Mitochondria Different-Phenotype (%): 4% and 0%
  Population Mitotic Cells (%): 0% and 22%
  Population Normal (%): 100%
  Population Pyknosed Nuclei (%): 4% and 12%
  Population Tubulin-Different-Phenotype (%): 70% and 87%
[2]
  Population Apoptotic (%): 75%
  Population Fragmented Nuclei (%): 9% and 3%
  Population Healthy Nuclei (%): 61% and 65%
  Population Hoechst High Intensity Objects (%): 0%
  Population Membrane Permeable-Phenotype (%): 15% and 21%
  Population Mitochondria Different-Phenotype (%): 23% and 18%
  Population Mitotic Cells (%): 25% and 24%
  Population Normal (%): 100%
  Population Pyknosed Nuclei (%): 28% and 31%
  Population Tubulin-Different-Phenotype (%): 76% and 43%
[3]
  Population Apoptotic (%): 33% and 86%
  Population Healthy Nuclei (%): 60% and 83%
  Population Hoechst High Intensity Objects (%): 0%
  Population Membrane Permeable-Phenotype (%): 3% and 1%
  Population Mitochondria Different-Phenotype (%): 3% and 0%
  Population Normal (%): 100%
  Population Pyknosed Nuclei (%): 6% and 9%
  Population Tubulin-Different-Phenotype (%): 66% and 90%
[4]
  Population Apoptotic (%): 92% and 85%
  Population Fragmented Nuclei (%): 15% and 10%
  Population Healthy Nuclei (%): 26% and 35%
  Population Hoechst High Intensity Objects (%): 4% and 1%
  Population Membrane Permeable-Phenotype (%): 41% and 23%
  Population Mitochondria Different-Phenotype (%): 41% and 38%
  Population Mitotic Cells (%): 7% and 14%
  Population Normal (%): 95% and 98%
  Population Pyknosed Nuclei (%): 58% and 53%
  Population Tubulin-Different-Phenotype (%): 91% and 61%
[5]
  Population Apoptotic (%): 37% and 75%
  Population Fragmented Nuclei (%): 18% and 6%
  Population Healthy Nuclei (%): 69% and 86%
  Population Hoechst High Intensity Objects (%): 0%
  Population Membrane Permeable-Phenotype (%): 4% and 1%
  Population Mitochondria Different-Phenotype (%): 2% and 1%
  Population Mitotic Cells (%): 62% and 24%
  Population Normal (%): 100%
  Population Pyknosed Nuclei (%): 12% and 7%
  Population Tubulin-Different-Phenotype (%): 68% and 91%
[6]
  Population Apoptotic (%): 96% and 95%
  Population Healthy Nuclei (%): 11% and 9%
  Population Hoechst High Intensity Objects (%): 10% and 2%
  Population Membrane Permeable-Phenotype (%): 100% and 92%
  Population Mitochondria Different-Phenotype (%): 100% and 53%
  Population Mitotic Cells (%): 3% and 4%
  Population Normal (%): 89% and 97%
  Population Pyknosed Nuclei (%): 67% and 84%
  Population Tubulin-Different-Phenotype (%): 100% and 84%

## CN(C)[C@H]1CC[C@H](Nc2ncc3ncnc(Nc4ccc(F)c(Cl)c4)c3n2)CC1
[1]
  Population Fragmented Nuclei (%): 46% and 17%
  Population Healthy Nuclei (%): 42% and 68%
  Population Hoechst High Intensity Objects (%): 0%
  Population Membrane Permeable-Phenotype (%): 4% and 1%
  Population Mitochondria Different-Phenotype (%): 4% and 1%
  Population Mitotic Cells (%): 100% and 64%
  Population Normal (%): 100% and 99%
  Population Pyknosed Nuclei (%): 10% and 14%
  Population Tubulin-Different-Phenotype (%): 76% and 89%
[2]
  Population Apoptotic (%): 6% and 13%
  Population Fragmented Nuclei (%): 38% and 27%
  Population Healthy Nuclei (%): 36%
  Population Hoechst High Intensity Objects (%): 9% and 11%
  Population Membrane Permeable-Phenotype (%): 7% and 2%
  Population Mitochondria Different-Phenotype (%): 6% and 1%
  Population Mitotic Cells (%): 93% and 86%
  Population Normal (%): 90% and 88%
  Population Pyknosed Nuclei (%): 25% and 35%
  Population Tubulin-Different-Phenotype (%): 50% and 81%
  Total Cell Count: 197 and 472
[3]
  Population Apoptotic (%): 16% and 47%
  Population Healthy Nuclei (%): 43% and 76%
  Population Hoechst High Intensity Objects (%): 0%
  Population Membrane Permeable-Phenotype (%): 0% and 3%
  Population Mitochondria Different-Phenotype (%): 0% and 1%
  Population Mitotic Cells (%): 83% and 52%
  Population Normal (%): 100% and 99%
  Population Pyknosed Nuclei (%): 9% and 11%
  Population Tubulin-Different-Phenotype (%): 75% and 92%
[4]
  Population Apoptotic (%): 17% and 10%
  Population Fragmented Nuclei (%): 40% and 25%
  Population Healthy Nuclei (%): 33% and 40%
  Population Hoechst High Intensity Objects (%): 14% and 9%
  Population Membrane Permeable-Phenotype (%): 8% and 2%
  Population Mitochondria Different-Phenotype (%): 2% and 0%
  Population Mitotic Cells (%): 82% and 89%
  Population Normal (%): 85% and 90%
  Population Pyknosed Nuclei (%): 26% and 33%
  Population Tubulin-Different-Phenotype (%): 61% and 82%
[5]
  Population Apoptotic (%): 75% and 60%
  Population Healthy Nuclei (%): 39% and 76%
  Population Hoechst High Intensity Objects (%): 0%
  Population Membrane Permeable-Phenotype (%): 3% and 1%
  Population Mitochondria Different-Phenotype (%): 0% and 1%
  Population Mitotic Cells (%): 25% and 39%
  Population Normal (%): 100% and 99%
  Population Pyknosed Nuclei (%): 5% and 8%
  Population Tubulin-Different-Phenotype (%): 71% and 89%
[6]
  Population Apoptotic (%): 18% and 14%
  Population Fragmented Nuclei (%): 36% and 26%
  Population Healthy Nuclei (%): 38% and 47%
  Population Hoechst High Intensity Objects (%): 13% and 10%
  Population Membrane Permeable-Phenotype (%): 9% and 1%
  Population Mitochondria Different-Phenotype (%): 4% and 0%
  Population Mitotic Cells (%): 81% and 85%
  Population Normal (%): 86% and 89%
  Population Pyknosed Nuclei (%): 25%
  Population Tubulin-Different-Phenotype (%): 53% and 79%

## N=C(N)NCCC[C@H](NC(=O)COCC(c1ccccc1)c1ccccc1)C(=O)O.O=C(O)C(F)(F)F
[1]
  Population Apoptotic (%): 100% and 45%
  Population Healthy Nuclei (%): 40% and 87%
  Population Hoechst High Intensity Objects (%): 0%
  Population Membrane Permeable-Phenotype (%): 0% and 1%
  Population Mitochondria Different-Phenotype (%): 0%
  Population Normal (%): 100% and 99%
  Population Pyknosed Nuclei (%): 13% and 9%
  Population Tubulin-Different-Phenotype (%): 41% and 86%
[2]
  Population Apoptotic (%): 50% and 58%
  Population Fragmented Nuclei (%): 3%
  Population Healthy Nuclei (%): 70% and 88%
  Population Hoechst High Intensity Objects (%): 0%
  Population Membrane Permeable-Phenotype (%): 4% and 1%
  Population Mitochondria Different-Phenotype (%): 4% and 0%
  Population Mitotic Cells (%): 50% and 41%
  Population Normal (%): 100%
  Population Tubulin-Different-Phenotype (%): 71% and 83%
[3]
  Population Apoptotic (%): 40% and 51%
  Population Healthy Nuclei (%): 55% and 88%
  Population Hoechst High Intensity Objects (%): 0%
  Population Membrane Permeable-Phenotype (%): 13% and 0%
  Population Mitochondria Different-Phenotype (%): 0%
  Population Mitotic Cells (%): 60% and 48%
  Population Normal (%): 100%
  Population Pyknosed Nuclei (%): 18% and 9%
  Population Tubulin-Different-Phenotype (%): 73% and 87%
[4]
  Population Apoptotic (%): 71% and 50%
  Population Fragmented Nuclei (%): 7% and 2%
  Population Healthy Nuclei (%): 73% and 88%
  Population Hoechst High Intensity Objects (%): 0%
  Population Membrane Permeable-Phenotype (%): 3% and 0%
  Population Mitochondria Different-Phenotype (%): 3% and 0%
  Population Mitotic Cells (%): 28% and 50%
  Population Normal (%): 100%
  Population Pyknosed Nuclei (%): 18% and 8%
  Population Tubulin-Different-Phenotype (%): 67% and 85%
[5]
  Population Apoptotic (%): 50% and 43%
  Population Healthy Nuclei (%): 63% and 89%
  Population Hoechst High Intensity Objects (%): 0%
  Population Membrane Permeable-Phenotype (%): 11% and 0%
  Population Mitochondria Different-Phenotype (%): 7% and 0%
  Population Mitotic Cells (%): 50% and 56%
  Population Normal (%): 100%
  Population Pyknosed Nuclei (%): 14% and 6%
  Population Tubulin-Different-Phenotype (%): 73% and 85%
[6]
  Population Apoptotic (%): 35% and 55%
  Population Fragmented Nuclei (%): 7% and 2%
  Population Healthy Nuclei (%): 70% and 93%
  Population Hoechst High Intensity Objects (%): 0%
  Population Membrane Permeable-Phenotype (%): 2% and 1%
  Population Mitochondria Different-Phenotype (%): 2% and 0%
  Population Mitotic Cells (%): 64% and 44%
  Population Normal (%): 100% and 99%
  Population Tubulin-Different-Phenotype (%): 63% and 95%
